# Assay results as given in PubChem BioAssay.
# Calls of active or inactive are those of the source.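 How the source made its calls, unless noted: active means mean duplicate potentiation above the buffer control mean plus 5 SD of buffer wells; inactive means the rest.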
# Legend:
# [1] = nonspecific flux increase, KCNQ1-free cells – parental CHO cells, counter-screen for KCNQ1 potentiator project (AID 493006;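 active means duplicate-averaged activation above buffer control mean plus 5 SD of those controls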;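 on activation: fluorescence ratio of max minus min over baseline after K+ and Tl+ depolarization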); conditions: parental CHO-K1 cells, FluxOR thallium flux, at 10 µM; hits give high values
# How it was run: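 Material: parental CHO-K1 cells, FluxOR dye-loaded; Also added: Potassium/thallium depolarization pulse; Schedule: overnight 37 °C plating, 90 min dye, 20 min dark compound; Signal: kinetic FluxOR fluorescence, 10 s baseline, 110 s after stimulus.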
# [2] = target: Potassium voltage-gated channel subfamily KQT member 1 (Homo sapiens) (UniProt P51787); assay: enhancement of KCNQ1 channel thallium flux – FluxOR thallium flux, CHO cells, duplicates, confirmation (AID 493007;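 active means potentiation averaged over duplicate wells exceeding buffer-only control mean by more than 3 SD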;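 on outcome: cells depolarized by a potassium plus thallium sulfate stimulus after compound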); conditions: KCNQ1 cell line, FluxOR thallium flux fluorescence, at 10 µM; hits give high values, % of reference activator effect, buffer zero
# Chain of Potassium voltage-gated channel subfamily KQT member 1 (Homo sapiens) (P51787 whole entry, looked up): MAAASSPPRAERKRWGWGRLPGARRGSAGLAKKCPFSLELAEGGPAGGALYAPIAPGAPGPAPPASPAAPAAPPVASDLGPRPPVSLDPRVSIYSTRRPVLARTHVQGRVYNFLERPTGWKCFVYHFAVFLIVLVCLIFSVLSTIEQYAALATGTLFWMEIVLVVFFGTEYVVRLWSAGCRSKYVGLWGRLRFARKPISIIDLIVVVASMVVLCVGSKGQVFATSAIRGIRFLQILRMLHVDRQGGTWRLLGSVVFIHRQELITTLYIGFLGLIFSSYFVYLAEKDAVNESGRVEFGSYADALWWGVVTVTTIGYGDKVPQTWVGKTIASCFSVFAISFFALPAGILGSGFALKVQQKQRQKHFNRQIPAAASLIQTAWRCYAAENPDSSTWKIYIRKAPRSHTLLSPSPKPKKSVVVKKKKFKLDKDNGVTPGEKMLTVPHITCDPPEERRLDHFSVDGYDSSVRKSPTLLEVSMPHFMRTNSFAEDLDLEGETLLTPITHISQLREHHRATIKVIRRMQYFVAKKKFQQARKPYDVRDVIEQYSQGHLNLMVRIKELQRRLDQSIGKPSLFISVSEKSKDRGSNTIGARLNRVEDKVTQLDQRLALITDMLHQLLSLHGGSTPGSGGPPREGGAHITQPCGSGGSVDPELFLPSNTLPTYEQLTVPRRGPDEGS
# How it was run: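 System: KCNQ1-expressing CHO cell line; technique: kinetic thallium influx fluorescence with FluxOR dye, 10 s baseline, 110 s post-stimulus; timing: dye 90 min then compound 20 min, both at room temperature; controls: buffer-only wells as 0% and R-L3 activator as 100%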
# [3] = target: Potassium voltage-gated channel subfamily KQT member 2 (Rattus norvegicus) (UniProt O88943); assay: KCNQ2 thallium flux enhancement – KCNQ2-CHO-K1 cells, selectivity assay for KCNQ1 potentiator project (AID 493009); conditions: FluxOR thallium flux fluorescence, at 10 µM; hits give high values, scaled: buffer 0, activator control 100;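 further: assay conditions were tuned for KCNQ1 rather than KCNQ2 modulators; signal is max minus min fluorescence divided by baseline after thallium stimulus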
# Chain of Potassium voltage-gated channel subfamily KQT member 2 (Rattus norvegicus) (O88943 whole entry, looked up): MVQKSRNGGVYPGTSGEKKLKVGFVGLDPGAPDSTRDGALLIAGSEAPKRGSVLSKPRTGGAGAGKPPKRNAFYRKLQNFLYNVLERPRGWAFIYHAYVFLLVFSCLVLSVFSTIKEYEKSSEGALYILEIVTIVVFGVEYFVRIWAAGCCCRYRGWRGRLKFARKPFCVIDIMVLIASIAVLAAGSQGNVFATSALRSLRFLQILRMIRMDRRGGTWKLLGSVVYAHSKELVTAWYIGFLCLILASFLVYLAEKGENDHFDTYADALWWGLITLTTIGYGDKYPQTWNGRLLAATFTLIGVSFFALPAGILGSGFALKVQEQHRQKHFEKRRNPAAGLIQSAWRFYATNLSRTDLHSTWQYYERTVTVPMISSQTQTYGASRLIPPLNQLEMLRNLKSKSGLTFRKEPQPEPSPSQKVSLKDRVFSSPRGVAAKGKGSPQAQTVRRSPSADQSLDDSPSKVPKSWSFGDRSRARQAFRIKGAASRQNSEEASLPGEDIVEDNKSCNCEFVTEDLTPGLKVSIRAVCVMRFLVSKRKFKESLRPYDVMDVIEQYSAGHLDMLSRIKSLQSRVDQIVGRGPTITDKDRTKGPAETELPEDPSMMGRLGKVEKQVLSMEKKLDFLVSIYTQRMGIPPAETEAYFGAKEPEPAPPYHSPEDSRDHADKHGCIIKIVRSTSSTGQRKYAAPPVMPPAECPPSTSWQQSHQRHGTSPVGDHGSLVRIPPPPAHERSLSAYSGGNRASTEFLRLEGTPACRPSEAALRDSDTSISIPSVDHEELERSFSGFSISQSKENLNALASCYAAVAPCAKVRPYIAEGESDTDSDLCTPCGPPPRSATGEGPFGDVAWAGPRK
# [4] = target: Potassium voltage-gated channel subfamily KQT member 1 (Homo sapiens) (UniProt P51787); assay: KCNQ1 activators by electrophysiology – IonWorks patch clamp, KCNQ1-CHO cells, orthogonal assay for KCNQ1 potentiator project, confirmation (AID 493184;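 active means current rise at least 3 SD above the untreated control mean in each of two repeat wells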;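 on current potentiation: percent change of the same well's current before compound addition so 0% = no change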); conditions: automated patch clamp current, at 10 µM; hits give high values
# How it was run: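 Test system: KCNQ1-expressing CHO cells. Medium: pH 7.4 external bath. Probe or stimulus: voltage step from -90 mV holding to +40 mV, 2,000 ms. Compound: 10 µM final, single point. Detection: automated perforated-patch electrophysiology. Read-out: percent current increase versus pre-compound level. Repeats: two replicates.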
Compound,activation [1],potentiation [2],potentiation [3],outcome [4],outcome [1],outcome [2],outcome [3],current potentiation [4]
Cc1cc(Cl)ccc1OCc1n[nH]c(=S)n1C1CCCCC1,190% (active),129% (active),212% (active),inactive,,,,
COc1ccc(Cl)cc1NC(=O)CNc1ccc(F)cc1C,,,,inactive,inactive,inactive,inactive,
O=c1cc(-c2ccccc2)nc2c(-c3ccccc3)c(C(F)(F)F)[nH]n12,626% (active),282% (active),591% (active),inactive,,,,
CCOC(=O)c1sc2nc(Cc3ccc(Cl)cc3)[nH]c(=S)c2c1C,302% (active),144% (active),362% (active),inactive,,,,
Cc1ccc(S(=O)(=O)N(C)c2nc3ccccc3[nH]c2=S)cc1,,42.5% (active),197% (active),inactive,inactive,,,
CC(OC(=O)CCCNC(=O)c1ccc(Cl)cc1)C(=O)N(C)Cc1ccccc1 (stereo not given),,,,inactive,inactive,inactive,inactive,
O=C(CN1CCN(Cc2ccc(F)cc2Cl)C1=O)NCCc1ccccc1,,,,inactive,inactive,inactive,inactive,
Cc1cc(S(=O)(=O)N2CCOCC2)ccc1OCC(=O)NCc1ccccn1,,,,inactive,inactive,inactive,inactive,
Cc1cc(C(=O)N2CCCC(N3CCN(c4cccc(Cl)c4)CC3)C2)n(C)n1 (stereo not given),,,,inactive,inactive,inactive,inactive,
O=C(Nc1ccccc1OC(F)F)c1ccc(F)cc1,,,,inactive,inactive,inactive,inactive,
CC(C)CCn1c(=O)c2ccccc2n2c(=S)[nH]nc12,,,,inactive,inactive,inactive,inactive,
Cc1cccc(Nc2ccccc2C(=O)OCC(=O)N(C)C2CCS(=O)(=O)C2)c1C (stereo not given),,,,inactive,inactive,inactive,inactive,
Cc1[nH]c(=S)sc1Cc1ccc(F)cc1,286% (active),101% (active),300% (active),inactive,,,,
ON/C=N/C(=S)Nc1ncc(C(F)(F)F)cc1Cl,264% (active),69% (active),218% (active),inactive,,,,
NC(=S)Nc1nc2ccccc2s1,165% (active),54.5% (active),186% (active),inactive,,,,
COc1ccc(-c2cc3nc(C)c(CCC(=O)NC(C)CCc4ccco4)c(C)n3n2)c(OC)c1 (stereo not given),,,,inactive,inactive,inactive,inactive,
COCCN(CCOC)Cc1cc(=O)oc2cc3c(cc12)CCC3,145% (active),45.5% (active),,inactive,,,inactive,
O=C1CC(c2ccccc2)CC(O)=C1C=Nc1ccc(O)cc1 (stereo not given),,,,inactive,inactive,inactive,inactive,
CC1CCCCN1C(=S)NC(=O)c1cccs1 (stereo not given),,,,inactive,inactive,inactive,inactive,
O=C(c1ccccc1)N1CCC(CC2CC(c3ccc(Cl)cc3)=NO2)(C(=O)NCC2CCCCC2)CC1 (stereo not given),,,,inactive,inactive,inactive,inactive,
CCC(Oc1ccc(Cl)cc1)C(=O)N1CC(=O)Nc2ccccc21 (stereo not given),,,,inactive,inactive,inactive,inactive,
CCC1(c2ccc(Cl)cc2)NC(=S)N(c2ccc(C)c(C)c2)N1 (stereo not given),706% (active),188% (active),550% (active),inactive,,,,
COC(=O)C1SCC2C(=O)N(Cc3ccc(F)cc3)CC(=O)N21 (stereo not given),,46.5% (active),178% (active),inactive,inactive,,,
Cc1ccc2nc(SCC(=O)N3CCN(C(=O)c4ccco4)CC3)[nH]c2c1,,,,inactive,inactive,inactive,inactive,
COc1ccc(Cl)cc1NC(=O)/C=C\C(=O)O,,,,inactive,inactive,inactive,inactive,
O=C(NCCCn1ccnc1)c1cc(C2CC2)on1,,,,inactive,inactive,inactive,inactive,
CC(=O)N/C(=C/c1ccc2c(c1)OCO2)C(=O)O,,,,inactive,inactive,inactive,inactive,
CN1CCC(Oc2ccccc2Sc2ccc(C(F)(F)F)cc2)CC1,,,,inactive,inactive,inactive,inactive,

Compound,activation [1],potentiation [2],potentiation [3],outcome [4],outcome [1],outcome [2],outcome [3],current potentiation [4]
CCCSc1nnc(-c2cnn(-c3ccccc3)c2-n2cccc2)n1C,,,,inactive,inactive,inactive,inactive,
COC(=O)c1ccc(NC(=S)NC(=O)c2cc(-c3ccccc3)nc3ccccc23)cc1,174% (active),37% (active),178% (active),inactive,,,,
C=C[C@@]1(C)CC(=O)[C@]2(O)[C@@]3(C)[C@@H](O)CCC(C)(C)[C@@H]3[C@H](OC(C)=O)[C@H](O)[C@@]2(C)O1,,,,inactive,inactive,inactive,inactive,
O=C(NC(=S)N(Cc1ccccc1)Cc1ccccc1)c1ccccc1F,225% (active),208% (active),338% (active),inactive,,,,
CN(C)c1ccc(C(=O)Nc2nnc(C3=COCCO3)o2)cc1,,,,inactive,inactive,inactive,inactive,
O=C(/C=C/c1ccco1)Nc1scc(-c2ccccc2)c1C(=O)O,,,,inactive,inactive,inactive,inactive,
O=C(CSc1nc2ccccc2s1)c1cc2ccccc2o1,,,,inactive,inactive,inactive,inactive,
CCOC(=S)NC(=O)c1sc2ccccc2c1Cl,398% (active),122% (active),404% (active),inactive,,,,
O=C(NC(=S)Nc1ccccc1)c1cccs1,137% (active),,142% (active),inactive,,inactive,,
CC1=NN(C(=O)c2csc(C(C)C)c2)C(O)(C(F)(F)F)C1 (stereo not given),164% (active),61.5% (active),178% (active),inactive,,,,
COc1ccc(-n2nc3c(c2NC(=O)c2ccc4c(c2)OCO4)CS(=O)(=O)C3)cc1,224% (active),75.5% (active),206% (active),inactive,,,,
COc1ccc(C)cc1-n1c(SCC(=O)Nc2cc(C)on2)nc2ccccc2c1=O,,,,inactive,inactive,inactive,inactive,
O=C(c1c[nH]c(C(=O)C(Cl)(Cl)Cl)c1)c1ccc(F)cc1Cl,145% (active),47% (active),160% (active),inactive,,,,
CCOC(=O)c1ccccc1NC(=O)CSc1nc2ccccc2n1CC(=O)N1CCCC1,,,,inactive,inactive,inactive,inactive,
CCOc1ccc(C2C(C#N)=C(N)N(c3sc4c(c3C#N)CCCC4)C3=C2C(=O)CCC3)cc1 (stereo not given),,,,inactive,inactive,inactive,inactive,
CCn1c(SCC(=O)NC(=O)NCc2ccco2)nc2sc(C)c(C)c2c1=O,184% (active),40.5% (active),173% (active),inactive,,,,
CC1CCN(c2ncnc3ccccc23)CC1,,,,inactive,inactive,inactive,inactive,
CCOc1ccc2nc(N3C(=O)/C(=C/c4ccccc4)NC3=S)sc2c1,442% (active),367% (active),700% (active),inactive,,,,
COc1cccc(C(=O)NNC(=O)C(=O)Nc2cccc(Cl)c2C)c1,195% (active),128% (active),299% (active),inactive,,,,
C=CCn1c(N)c(C(=O)Nc2ccc(C)cc2)sc1=S,,,,inactive,inactive,inactive,inactive,
Cc1cc(C)nc(N(C#N)CC(=O)c2ccccc2)n1,,,,inactive,inactive,inactive,inactive,
O=C(NC(=S)Nc1ccccc1)c1cc(-c2ccccc2)nc2ccccc12,158% (active),75% (active),194% (active),inactive,,,,
COC(=O)c1ccc(COC(=O)c2ccccc2OC)cc1,,,,inactive,inactive,inactive,inactive,
S=c1nc(-c2ccccc2)[nH]c2ccc(Br)cc12,578% (active),294% (active),602% (active),inactive,,,,
CCN(CC)CCCNC(=O)c1[nH]c2ccccc2c1Sc1ccc(Cl)cc1,,73% (active),,,inactive,,inactive,29.6% (active)
O=C(Nc1cccc2cccnc12)c1ccc(Br)o1,,,,inactive,inactive,inactive,inactive,
CN(CC(=O)Nc1c(Cl)cccc1Cl)C(=O)c1n[nH]c2ccccc12,,,,inactive,inactive,inactive,inactive,
